Measured values gathered from unrelated publications.
Compare with care: the assays were run in different laboratories.
Method: competition with immobilised ligand
JAK2 JH1: Tyrosine-protein kinase JAK2, JH1 (JAK2, Homo sapiens, UniProt O60674)
JAK2: Tyrosine-protein kinase JAK2 (JAK2, Homo sapiens, UniProt O60674)

SMILES | target | effect on | concentration | remaining binding [%]
COc1ncc2cc3ccccc3nc2c1C#N | JAK2 JH1 | cell-free assay | 5 µM | 88
COc1cnc(Nc2cccc(S(N)(=O)=O)c2)nc1N1CCN(c2ccccc2)CC1 | JAK2 JH1 | binding | 1 µM | 14
CS(=O)(=O)N1CCCC(NC(=O)[C@H](CCC2CCCCC2)NC(=O)c2ccc(CNC(=O)c3cnc4ccccn34)cc2)C1 (stereo partly shown) | JAK2 JH1 | cell-free assay | 0.1 µM | 100
CCN1CCN(Cc2ccc(C(=O)Nc3ccc(C)c(Oc4ccc5c(c4)CC(=O)N5)c3)cc2C(F)(F)F)CC1 | JAK2 JH1 | binding | 1 µM | 91
N#Cc1ccccc1CSc1nnc2c(n1)[nH]c1ccccc12 | JAK2 JH1 | binding | 10 µM | 100
CC(=O)N1CCC(c2ccc(C(=O)NC3=NCCN3)cc2C(F)(F)F)CC1 | JAK2 JH1 | cell-free assay | 1 µM | 100
CC(C)(C)c1ccc(-c2nc(CBr)nn2-c2cccc(O)c2)cc1 | JAK2 | cell-free assay | 10 µM | 67
Cn1nc(C(F)(F)F)cc1-c1cnc(N2CCc3cc(S(=O)(=O)Nc4c(F)cc(Cl)cc4F)cc(N4CCCC4=O)c32)nc1 | JAK2 JH1 | cell-free assay | 1 µM | 82
c1cncc(-c2cccc(Nc3nccc(NC4CCCCC4)n3)c2)c1 | JAK2 JH1 | binding | 10 µM | 0.05
COc1ccc2c(O[C@@H]3C[C@H]4C(=O)N[C@]5(C(=O)O)CC5/C=C\CCCCC[C@H](NC(=O)OC5CCCC5)C(=O)N4C3)cc(-c3csc(NC(=O)C(C)C)n3)nc2c1C (stereo partly shown) | JAK2 JH1 | cell-free assay | 1 µM | 64
O=C(NCCCN1CCOCC1)c1ccc(Nc2ncc(Cl)c(-c3ccc(Cl)s3)n2)cc1 | JAK2 JH1 | binding | 1 µM | 2.9
C[C@@H]1CN(c2ccc3ncc(-c4ccc5[nH]nc(C6CC6)c5c4)n3n2)C[C@H](C)O1 | JAK2 | binding | 0.5 µM | 87
O=C(c1ccc(Nc2nccc(-c3cc4ccccc4s3)n2)cc1)N1CCC(N2CCCC2)CC1 | JAK2 JH1 | binding | 1 µM | 0.1
CN(C)c1nccc(-c2cnn3ncccc23)n1 | JAK2 JH1 | cell-free assay | 1 µM | 49
O=C(NCC1CCOCC1)c1n[nH]cc1NC(=O)c1c(F)cccc1F | JAK2 JH1 | binding | 1 µM | 85
N[C@@H]1CCN(c2nccc(-c3cnn4ncccc34)n2)C1 | JAK2 JH1 | cell-free assay | 1 µM | 100
COc1ccc2cc(OCC3(C(=O)O)CN(C(=O)c4ccc(F)cc4)C3)ccc2c1 | JAK2 JH1 | cell-free assay | 1 µM | 89
O=C(c1ccc(Nc2ncc(Cl)c(-c3cc4ccccc4s3)n2)cc1)N1CCC(N2CCCC2)CC1 | JAK2 JH1 | binding | 1 µM | 0
CN(CCCC(F)(F)F)c1nccc(-c2cnn3ncccc23)n1 | JAK2 JH1 | cell-free assay | 1 µM | 94
